# Active and inactive are the calls of the source. The rule behind the calls is not given here.
# Key:
# [1] = system: Candida albicans; test: Antifungal activity against Candida albicans CA135 after 48 hrs by broth microdilution method; assay type: functional; details: CA135, 48 h
# How it was run: (§1)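 CLSI M27-A2 broth microdilution of clinical isolates in RPMI 1640 buffered to pH 7.0 with 0.165 M MOPS. Final inoculum 0.5 x 10^3 to 2.5 x 10^3 cells/ml, incubated 35°C for 48 h. Growth read as OD490 with background subtracted. MIC taken as the lowest drug concentration giving 80% growth reduction versus drug-free control. Run in triplicate.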
# [2] = system: Candida albicans; test: Antifungal activity against Candida albicans CA138 after 48 hrs by broth microdilution method; assay type: functional; details: CA138, 48 h; how it was run: as §1
# [3] = system: Candida albicans; test: Antifungal activity against Candida albicans CA3 after 48 hrs by broth microdilution method; assay type: functional; details: CA3, 48 h; how it was run: as §1
# [4] = system: Candida albicans; test: Antifungal activity against Candida albicans CA132 after 48 hrs by broth microdilution method; assay type: functional; details: CA132, 48 h; how it was run: as §1
# [5] = system: Candida albicans; test: Antifungal activity against Candida albicans CA127 after 48 hrs by broth microdilution method; assay type: functional; details: CA127, 48 h; how it was run: as §1
# [6] = system: Candida albicans; test: Antifungal activity against Candida albicans CA137 after 48 hrs by broth microdilution method; assay type: functional; details: CA137, 48 h; how it was run: as §1
# [7] = system: Candida albicans; test: Antifungal activity against Candida albicans CA10 after 48 hrs by broth microdilution method; assay type: functional; details: CA10, 48 h; how it was run: as §1
# [8] = system: Candida albicans; test: Antifungal activity against Candida albicans CA2 after 48 hrs by broth microdilution method; assay type: functional; details: CA2, 48 h; how it was run: as §1
# [9] = system: Candida albicans; test: Antifungal activity against Candida albicans CA1 after 48 hrs by broth microdilution method; assay type: functional; details: CA1, 48 h; how it was run: as §1
# [10] = system: Candida albicans; test: Antifungal activity against Candida albicans CA4 after 48 hrs by broth microdilution method; assay type: functional; details: CA4, 48 h; how it was run: as §1
# [11] = system: Candida albicans; test: Antifungal activity against Candida albicans CA127 after 48 hrs by broth microdilution method in presence of itraconazole; assay type: functional
# How it was run: (§2)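 Checkerboard broth microdilution (CLSI M27-A2) on clinical isolates in RPMI 1640 buffered to pH 7.0 with 0.165 M MOPS. Final inoculum was 0.5 x 10^3 to 2.5 x 10^3 CFU/ml. RAB was tested at 0.25–16 µg/ml against FLC at 0.008–8 µg/ml, or against KCZ or ITR at 0.001–1 µg/ml. Plates ran 48 h at 35°C, read by background-subtracted OD490. MIC was taken at 80% growth reduction versus drug-free control. Run in triplicate.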
# [12] = system: Candida albicans; test: Antifungal activity against Candida albicans CA138 after 48 hrs by broth microdilution method in presence of fluconazole; assay type: functional; how it was run: as §2
# [13] = system: Candida albicans; test: Antifungal activity against Candida albicans CA137 after 48 hrs by broth microdilution method in presence of ketoconazole; assay type: functional; how it was run: as §2
# [14] = system: Candida albicans; test: Antifungal activity against Candida albicans CA10 assessed as log reduction in fungal burden at 8 ug/ml after 48 hrs by time kill analysis in presence of ketoconazole; assay type: functional, organism-based
# How it was run: (§3)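 Time-kill on CA10 in RPMI 1640 starting at 10^5 CFU/ml. Treatments were RAB 8 µg/ml combined with FLC 8 µg/ml, ITR 8 µg/ml or KCZ 2 µg/ml; DMSO <1%; drug-free growth control. Samples were taken before treatment and at 6, 12, 24 and 48 h, then diluted, plated and counted after 48 h at 35°C.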
# [15] = system: Candida albicans; test: Antifungal activity against Candida albicans CA135 after 48 hrs by broth microdilution method in presence of fluconazole; assay type: functional; how it was run: as §2
# [16] = system: Candida albicans; test: Antifungal activity against Candida albicans CA10 assessed as cell viability after 2 hrs by XTT reduction assay in presence of ketoconazole; assay type: functional, organism-based
# How it was run: (§4)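 Viability was read on CA10 time-kill cultures grown in RPMI 1640 from 10^5 CFU/ml. Treatments were RAB 8 µg/ml plus FLC 8 µg/ml, ITR 8 µg/ml or KCZ 2 µg/ml, with DMSO <1%. At each sampling time a 100-µl aliquot got XTT-menadione (final 0.25 mg/ml and 5 µM) and was held in the dark up to 2 h at 35°C. Formazan was read at 490 nm; triplicate means.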
# [17] = system: Candida albicans; test: Antifungal activity against Candida albicans CA132 after 48 hrs by broth microdilution method in presence of fluconazole; assay type: functional; how it was run: as §2
# [18] = system: Candida albicans; test: Antifungal activity against Candida albicans CA1 after 48 hrs by broth microdilution method in presence of itraconazole; assay type: functional; how it was run: as §2
# [19] = system: Candida albicans; test: Antifungal activity against Candida albicans CA10 assessed as log reduction in fungal burden at 8 ug/ml after 48 hrs by time kill analysis in presence of itraconazole; assay type: functional, organism-based; how it was run: as §3
# [20] = system: Candida albicans; test: Antifungal activity against Candida albicans CA2 after 48 hrs by broth microdilution method in presence of fluconazole; assay type: functional; how it was run: as §2
# [21] = system: Candida albicans; test: Antifungal activity against Candida albicans CA3 after 48 hrs by broth microdilution method in presence of itraconazole; assay type: functional; how it was run: as §2
# [22] = system: Candida albicans; test: Antifungal activity against Candida albicans CA10 after 48 hrs by broth microdilution method in presence of itraconazole; assay type: functional; how it was run: as §2
# [23] = system: Candida albicans; test: Antifungal activity against Candida albicans CA137 after 48 hrs by broth microdilution method in presence of itraconazole; assay type: functional; how it was run: as §2
# [24] = system: Candida albicans; test: Antifungal activity against Candida albicans CA10 assessed as cell viability after 2 hrs by XTT reduction assay in presence of itraconazole; assay type: functional, organism-based; how it was run: as §4
# [25] = system: Candida albicans; test: Antifungal activity against Candida albicans CA1 after 48 hrs by broth microdilution method in presence of fluconazole; assay type: functional; how it was run: as §2
# [26] = system: Candida albicans; test: Antifungal activity against Candida albicans CA135 after 48 hrs by broth microdilution method in presence of itraconazole; assay type: functional; how it was run: as §2
# [27] = system: Candida albicans; test: Antifungal activity against Candida albicans CA138 after 48 hrs by broth microdilution method in presence of ketoconazole; assay type: functional; how it was run: as §2
# [28] = system: Candida albicans; test: Antifungal activity against Candida albicans CA127 after 48 hrs by broth microdilution method in presence of ketoconazole; assay type: functional; how it was run: as §2
# [29] = system: Candida albicans; test: Antifungal activity against Candida albicans CA10 after 48 hrs by broth microdilution method in presence of fluconazole; assay type: functional; how it was run: as §2
# [30] = system: Candida albicans; test: Antifungal activity against Candida albicans CA4 after 48 hrs by broth microdilution method in presence of ketoconazole; assay type: functional; how it was run: as §2
# [31] = system: Candida albicans; test: Antifungal activity against Candida albicans CA132 after 48 hrs by broth microdilution method in presence of ketoconazole; assay type: functional; how it was run: as §2
# [32] = system: Candida albicans; test: Antifungal activity against Candida albicans CA135 after 48 hrs by broth microdilution method in presence of ketoconazole; assay type: functional; how it was run: as §2
# [33] = system: Candida albicans; test: Antifungal activity against Candida albicans CA10 assessed as log reduction in fungal burden at 8 ug/ml after 48 hrs by time kill analysis in presence of fluconazole; assay type: functional, organism-based; how it was run: as §3
# [34] = system: Candida albicans; test: Antifungal activity against Candida albicans CA127 after 48 hrs by broth microdilution method in presence of fluconazole; assay type: functional; how it was run: as §2
# [35] = system: Candida albicans; test: Antifungal activity against Candida albicans CA2 after 48 hrs by broth microdilution method in presence of ketoconazole; assay type: functional; how it was run: as §2
# [36] = system: Candida albicans; test: Antifungal activity against Candida albicans CA4 after 48 hrs by broth microdilution method in presence of fluconazole; assay type: functional; how it was run: as §2
# [37] = system: Candida albicans; test: Antifungal activity against Candida albicans CA10 assessed as cell viability after 2 hrs by XTT reduction assay in presence of fluconazole; assay type: functional, organism-based; how it was run: as §4
# [38] = system: Candida albicans; test: Antifungal activity against Candida albicans CA1 after 48 hrs by broth microdilution method in presence of ketoconazole; assay type: functional; how it was run: as §2
# [39] = system: Candida albicans; test: Antifungal activity against Candida albicans CA2 after 48 hrs by broth microdilution method in presence of itraconazole; assay type: functional; how it was run: as §2
# [40] = system: Candida albicans; test: Antifungal activity against Candida albicans CA3 after 48 hrs by broth microdilution method in presence of fluconazole; assay type: functional; how it was run: as §2
# [41] = system: Candida albicans; test: Antifungal activity against Candida albicans CA132 after 48 hrs by broth microdilution method in presence of itraconazole; assay type: functional; how it was run: as §2
# [42] = system: Candida albicans; test: Antifungal activity against Candida albicans CA10 after 48 hrs by broth microdilution method in presence of ketoconazole; assay type: functional; how it was run: as §2
# [43] = system: Candida albicans; test: Antifungal activity against Candida albicans CA138 after 48 hrs by broth microdilution method in presence of itraconazole; assay type: functional; how it was run: as §2
# [44] = system: Candida albicans; test: Antifungal activity against Candida albicans CA4 after 48 hrs by broth microdilution method in presence of itraconazole; assay type: functional; how it was run: as §2
# [45] = system: Candida albicans; test: Antifungal activity against Candida albicans CA137 after 48 hrs by broth microdilution method in presence of fluconazole; assay type: functional; how it was run: as §2
# [46] = system: Candida albicans; test: Antifungal activity against Candida albicans CA3 after 48 hrs by broth microdilution method in presence of ketoconazole; assay type: functional; how it was run: as §2
smiles,measurement,setting,value
CC(=O)N1CCN(c2ccc(OCC3COC(Cn4ccnc4)(c4ccc(Cl)cc4Cl)O3)cc2)CC1 (stereo unspecified) [KETOCONAZOLE],MIC,[1],16 µg/mL
same,MIC,[2],16 µg/mL
same,MIC,[3],0.062 µg/mL
same,MIC,[4],0.031 µg/mL
same,MIC,[5],0.031 µg/mL
same,MIC,[6],16 µg/mL
same,MIC,[7],16 µg/mL
same,MIC,[8],0.016 µg/mL
same,MIC,[9],0.031 µg/mL
same,MIC,[10],0.062 µg/mL
CC(C)[C@H]1CC[C@@H]2[C@]1(C)CC[C@]1(C)[C@H]3CC[C@@H]4[C@](C(=O)O)(C[C@@H](O)[C@H](O)[C@@]4(C)C(=O)O)C3=CC[C@@]21C [RETIGERIC ACID B],fractional inhibitory concentration index (FICI),[11],0.375
same,fractional inhibitory concentration index (FICI),[12],0.252
same,MIC,[1],16 µg/mL
same,fractional inhibitory concentration index (FICI),[13],0.25
same,MIC,[2],8 µg/mL
same,Activity,[14],Active
same,fractional inhibitory concentration index (FICI),[15],0.127
same,Activity,[16],Active
same,fractional inhibitory concentration index (FICI),[17],0.75
same,fractional inhibitory concentration index (FICI),[18],0.75
same,Activity,[19],Active
same,MIC,[3],16 µg/mL
same,fractional inhibitory concentration index (FICI),[20],0.25
same,MIC,[4],8 µg/mL
same,MIC,[5],16 µg/mL
same,fractional inhibitory concentration index (FICI),[21],0.375
same,MIC,[6],16 µg/mL
same,fractional inhibitory concentration index (FICI),[22],0.252
same,fractional inhibitory concentration index (FICI),[23],0.258
same,MIC,[7],16 µg/mL
same,Activity,[24],Active
same,MIC,[8],16 µg/mL
same,fractional inhibitory concentration index (FICI),[25],0.5
same,fractional inhibitory concentration index (FICI),[26],0.254
same,fractional inhibitory concentration index (FICI),[27],0.254
same,fractional inhibitory concentration index (FICI),[28],0.625
same,fractional inhibitory concentration index (FICI),[29],0.126
same,fractional inhibitory concentration index (FICI),[30],0.75
same,fractional inhibitory concentration index (FICI),[31],0.625
same,fractional inhibitory concentration index (FICI),[32],0.125
same,Activity,[33],Active
same,fractional inhibitory concentration index (FICI),[34],0.5
same,fractional inhibitory concentration index (FICI),[35],0.253
same,fractional inhibitory concentration index (FICI),[36],0.625
same,Activity,[37],Active
same,fractional inhibitory concentration index (FICI),[38],0.375
same,fractional inhibitory concentration index (FICI),[39],0.375
same,fractional inhibitory concentration index (FICI),[40],0.5
same,fractional inhibitory concentration index (FICI),[41],0.75
same,fractional inhibitory concentration index (FICI),[42],0.254
same,fractional inhibitory concentration index (FICI),[43],0.254
same,fractional inhibitory concentration index (FICI),[44],0.625
same,fractional inhibitory concentration index (FICI),[45],0.252
same,MIC,[9],8 µg/mL
same,MIC,[10],8 µg/mL
same,fractional inhibitory concentration index (FICI),[46],0.25

# Source: ChEMBL document CHEMBL1629670, “In vitro activities of retigeric acid B alone and in combination with azole antifungal agents against Candida albicans” (2009)
